The results in this text go back to ChEMBL document CHEMBL1138485, “Discovery of inducible nitric oxide synthase (iNOS) inhibitor development candidate KD7332, part 1: Identification of a novel, potent, and selective series of quinolinone iNOS dimerization inhibitors that are orally active in rodent pain models” (J Med Chem, 2009).

One data set concerns the target CYP2D6 (Homo sapiens, UniProt P10635). The data set can be described thus: Inhibition of CYP2D6 at 100 uM. The data set is classed as ADME.
The target of another data set is T1, CYP1A2 (Homo sapiens, UniProt P05177).
T1 sequence (P05177 whole entry): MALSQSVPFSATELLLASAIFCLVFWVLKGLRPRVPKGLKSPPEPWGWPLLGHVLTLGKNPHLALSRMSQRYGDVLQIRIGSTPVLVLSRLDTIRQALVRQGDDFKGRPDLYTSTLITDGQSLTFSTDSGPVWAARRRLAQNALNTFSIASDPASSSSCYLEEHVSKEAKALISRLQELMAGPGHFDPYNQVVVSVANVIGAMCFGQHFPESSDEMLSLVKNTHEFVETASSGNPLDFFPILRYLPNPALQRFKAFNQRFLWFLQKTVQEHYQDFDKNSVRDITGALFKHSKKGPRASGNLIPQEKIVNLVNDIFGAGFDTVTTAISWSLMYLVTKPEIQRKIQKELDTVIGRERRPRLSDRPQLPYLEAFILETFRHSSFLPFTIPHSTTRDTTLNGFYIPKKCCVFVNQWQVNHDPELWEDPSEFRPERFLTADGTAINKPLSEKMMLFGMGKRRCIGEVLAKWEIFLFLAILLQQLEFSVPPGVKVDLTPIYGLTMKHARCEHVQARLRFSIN
The data set can be described thus: Inhibition of CYP1A2 at 100 uM. The data set is classed as ADME.

Data set [1] has as its system Mus musculus. In words: Reduction of plasma nitrate level in LPS-challenged po dosed BALB/c mouse. Format: functional. In short, it runs like this:
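Male Balb/c mice were dosed by oral gavage (90% PEG/5% Tween 80/5% PVP + 90% CMC (0.5% w/v)) at t = 0 h, 30 mg/kg for single-dose lines. LPS 10 mg/kg ip in 0.9% NaCl followed immediately. At 6 h, EDTA plasma was taken for nitrate and drug levels. Nitrate reduction is relative to vehicle; ED50 came from full oral dose-response.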

A further data set deals with Cytochrome P450 2D6 (Homo sapiens, UniProt P10635). The data set can be described thus: Inhibition of CYP2D6. The data set is classed as ADME.
The target in another data set is T2, Nitric oxide synthase 3 (Homo sapiens, UniProt P29474).
T2 sequence (P29474 whole entry): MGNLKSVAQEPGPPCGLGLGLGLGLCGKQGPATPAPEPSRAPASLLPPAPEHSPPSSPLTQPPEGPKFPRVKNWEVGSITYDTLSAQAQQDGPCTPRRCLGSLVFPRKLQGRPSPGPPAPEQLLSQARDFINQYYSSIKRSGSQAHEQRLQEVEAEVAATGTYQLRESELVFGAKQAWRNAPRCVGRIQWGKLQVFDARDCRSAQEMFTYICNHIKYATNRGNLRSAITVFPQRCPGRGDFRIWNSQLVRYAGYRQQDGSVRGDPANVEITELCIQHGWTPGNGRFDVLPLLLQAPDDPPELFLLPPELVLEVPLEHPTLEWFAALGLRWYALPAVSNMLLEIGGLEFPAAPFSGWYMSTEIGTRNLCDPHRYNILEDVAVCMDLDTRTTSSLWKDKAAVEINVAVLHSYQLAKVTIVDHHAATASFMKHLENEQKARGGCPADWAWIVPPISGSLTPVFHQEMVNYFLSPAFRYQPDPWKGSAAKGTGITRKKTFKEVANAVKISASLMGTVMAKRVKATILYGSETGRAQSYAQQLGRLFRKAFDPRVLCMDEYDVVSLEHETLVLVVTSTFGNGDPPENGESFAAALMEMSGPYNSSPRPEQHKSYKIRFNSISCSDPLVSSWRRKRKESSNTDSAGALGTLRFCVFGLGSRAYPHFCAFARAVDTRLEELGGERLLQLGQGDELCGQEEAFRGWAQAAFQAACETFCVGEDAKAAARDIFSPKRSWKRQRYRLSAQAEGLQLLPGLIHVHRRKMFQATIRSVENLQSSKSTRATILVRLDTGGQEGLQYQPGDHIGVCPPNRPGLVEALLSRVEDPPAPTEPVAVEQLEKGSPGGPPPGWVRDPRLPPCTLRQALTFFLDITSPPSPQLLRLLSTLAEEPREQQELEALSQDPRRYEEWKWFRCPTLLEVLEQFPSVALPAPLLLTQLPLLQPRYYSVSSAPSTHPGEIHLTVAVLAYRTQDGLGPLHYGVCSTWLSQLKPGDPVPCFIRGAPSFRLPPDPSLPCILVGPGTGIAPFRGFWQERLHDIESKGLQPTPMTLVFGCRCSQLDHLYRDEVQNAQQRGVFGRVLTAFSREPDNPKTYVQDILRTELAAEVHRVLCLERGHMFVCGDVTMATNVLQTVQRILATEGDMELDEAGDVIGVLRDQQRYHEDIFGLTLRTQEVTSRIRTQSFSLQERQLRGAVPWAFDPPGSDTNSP
The data set can be described thus: Inhibition of human eNOS expressed in HEK293 cells assessed as NO production by transient transfection assay. The data set is classed as cell-based. The method in brief:
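HEK293 cells grown to ~70% confluence in DMEM/10% FBS with pen/strep, transfected with 15 µg human eNOS plasmid plus Fugene 6 (3:1 µL:µg), 4 h at 37 °C, 10% CO2. Cells replated at 5 × 10⁵/mL, compound added at once, 24 h incubation, then A23187 (83 nM final). After 18 h, NO read by DAN fluorescence.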

A further data set has as its target Cytochrome P450 2C9 (Homo sapiens, UniProt P11712). The data set can be described thus: Inhibition of CYP2C9. Format: ADME.
The subject of data set [2] is Mus musculus. The data set can be described thus: Antinociceptive activity against formalin-induced phase 2 pain in mouse paw assessed as pain behavior at 100 mg/kg, po pretreated 30 mins before formalin challenge relative to control. Format: functional. In short, it runs like this:
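Mice were dosed 100 mg/kg po (PEG/Tween 80/PVP + CMC vehicle) 30 min before 20 µL formalin into the left hind paw. Phase II pain-behavior duration was timed 25–45 min post-injection by a single observer. Results are mean ± SE, n = 5–6 mice, compared to vehicle by one-way ANOVA with post hoc tests.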

A short description of data set [3]: Plasma clearance in mouse at 10 mg/kg, po. Set-up: dose 10 mg/kg, route oral. The data set is classed as ADME, organism-based.
The nature of data set [4]: Cmax in mouse at 10 mg/kg, po. Set-up: dose 10 mg/kg, route oral. The data set is classed as ADME, organism-based. The settings on record: in vivo.
The test system of data set [5] is Mus musculus. In words: Volume of distribution in mouse at 10 mg/kg, po. The data set is classed as ADME, organism-based. Set-up: dose 10 mg/kg, route oral. The settings on record: in vivo.
Data set [6] is described as follows: Half life in mouse at 10 mg/kg, po. Format: ADME, organism-based. More on the design: dose 10 mg/kg, route oral. The settings on record: in vivo.
A short description of data set [7]: Tmax in mouse at 10 mg/kg, po. The settings on record: in vivo. The data set is classed as ADME, organism-based. Set-up: dose 10 mg/kg, route oral.
A short description of data set [8]: AUC in mouse at 10 mg/kg, po. Format: ADME, organism-based. Set-up: dose 10 mg/kg, route oral. The settings on record: plasma.
Data set [9] concerns the target Voltage-gated inwardly rectifying potassium channel KCNH2 (Homo sapiens, UniProt Q12809). The data set can be described thus: Activity at human ERG by patch clamp assay.

pEC50: −log10 of the molar value.

Chain of Cytochrome P450 2D6 (P10635 whole entry): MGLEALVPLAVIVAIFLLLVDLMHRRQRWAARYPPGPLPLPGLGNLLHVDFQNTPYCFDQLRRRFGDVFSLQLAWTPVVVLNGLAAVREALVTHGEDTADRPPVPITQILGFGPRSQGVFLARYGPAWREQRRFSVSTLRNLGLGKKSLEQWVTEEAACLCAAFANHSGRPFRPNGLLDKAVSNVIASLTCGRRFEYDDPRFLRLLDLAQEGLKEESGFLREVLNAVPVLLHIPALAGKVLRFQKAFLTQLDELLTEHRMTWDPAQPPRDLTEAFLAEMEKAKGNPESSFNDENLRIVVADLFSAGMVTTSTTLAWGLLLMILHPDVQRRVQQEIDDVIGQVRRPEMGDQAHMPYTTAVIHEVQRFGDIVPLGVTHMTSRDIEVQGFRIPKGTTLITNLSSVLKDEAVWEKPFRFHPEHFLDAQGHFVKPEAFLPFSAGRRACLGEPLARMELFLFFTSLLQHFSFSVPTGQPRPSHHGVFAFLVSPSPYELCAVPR
Chain of CYP2D6 (P10635 whole entry): as above
Chain of Cytochrome P450 2C9 (P11712 whole entry): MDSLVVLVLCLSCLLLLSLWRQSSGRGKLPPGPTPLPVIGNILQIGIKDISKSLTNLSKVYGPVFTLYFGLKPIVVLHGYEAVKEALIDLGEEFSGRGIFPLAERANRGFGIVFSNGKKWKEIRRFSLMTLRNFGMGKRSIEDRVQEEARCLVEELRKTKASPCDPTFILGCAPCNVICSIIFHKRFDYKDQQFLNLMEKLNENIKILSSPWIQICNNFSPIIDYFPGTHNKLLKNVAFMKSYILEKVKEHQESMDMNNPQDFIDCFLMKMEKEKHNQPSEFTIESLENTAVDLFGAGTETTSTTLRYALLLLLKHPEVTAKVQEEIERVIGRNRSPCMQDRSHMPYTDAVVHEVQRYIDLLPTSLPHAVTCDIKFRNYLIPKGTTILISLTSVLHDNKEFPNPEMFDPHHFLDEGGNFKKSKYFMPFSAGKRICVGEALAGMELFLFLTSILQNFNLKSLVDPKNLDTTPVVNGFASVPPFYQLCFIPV
Chain of Voltage-gated inwardly rectifying potassium channel KCNH2 (Q12809 whole entry): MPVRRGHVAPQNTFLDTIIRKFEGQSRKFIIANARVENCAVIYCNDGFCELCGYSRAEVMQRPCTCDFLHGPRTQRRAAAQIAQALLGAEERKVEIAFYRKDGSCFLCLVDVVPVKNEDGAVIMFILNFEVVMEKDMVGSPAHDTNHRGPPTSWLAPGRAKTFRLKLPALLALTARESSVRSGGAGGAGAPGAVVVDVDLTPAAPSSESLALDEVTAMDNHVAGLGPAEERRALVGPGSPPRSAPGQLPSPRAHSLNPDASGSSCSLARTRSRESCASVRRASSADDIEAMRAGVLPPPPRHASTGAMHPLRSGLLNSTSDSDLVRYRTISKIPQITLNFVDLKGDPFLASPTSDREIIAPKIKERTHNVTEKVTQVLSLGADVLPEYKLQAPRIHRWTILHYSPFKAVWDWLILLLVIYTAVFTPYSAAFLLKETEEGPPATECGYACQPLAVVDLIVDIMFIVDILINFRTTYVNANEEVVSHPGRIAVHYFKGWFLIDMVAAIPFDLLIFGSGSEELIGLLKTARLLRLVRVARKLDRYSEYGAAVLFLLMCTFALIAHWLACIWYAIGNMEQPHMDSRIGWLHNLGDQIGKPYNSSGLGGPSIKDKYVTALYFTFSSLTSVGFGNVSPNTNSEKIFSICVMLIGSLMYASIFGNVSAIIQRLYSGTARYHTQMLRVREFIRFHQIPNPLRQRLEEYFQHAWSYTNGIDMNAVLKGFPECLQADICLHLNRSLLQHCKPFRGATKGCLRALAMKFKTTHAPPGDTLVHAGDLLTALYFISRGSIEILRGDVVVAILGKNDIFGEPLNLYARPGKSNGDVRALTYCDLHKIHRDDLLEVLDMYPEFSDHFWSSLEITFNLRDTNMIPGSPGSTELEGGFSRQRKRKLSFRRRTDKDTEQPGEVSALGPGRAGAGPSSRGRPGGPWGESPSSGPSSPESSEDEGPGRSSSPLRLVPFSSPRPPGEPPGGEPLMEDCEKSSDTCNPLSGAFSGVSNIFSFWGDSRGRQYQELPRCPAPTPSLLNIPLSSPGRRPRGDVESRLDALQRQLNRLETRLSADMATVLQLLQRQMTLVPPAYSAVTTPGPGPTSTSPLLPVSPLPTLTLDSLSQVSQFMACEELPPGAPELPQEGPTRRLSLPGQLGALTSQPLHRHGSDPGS

Take `CC1=C(C(=O)N(Cc2cc(=O)[nH]c3c(F)c(F)ccc23)c2cccc(Cl)c2)CNCC1`: the inhibition at 100 µM on CYP2D6 and against CYP1A2 was under 50% in each case. Moreover, in the data set with Mus musculus [1], the ED50 stood at 16 mg/kg. For the same compound, the negative logarithm of the EC50 (pEC50) on Cytochrome P450 2D6 was under 4.00; at Nitric oxide synthase 3 it was 5.60.

Take `CC(C)C(=O)N(Cc1cc(=O)[nH]c2c(F)cccc12)c1cccc(Cl)c1`: the inhibition at 100 µM at CYP2D6 and on CYP1A2 was under 50% each time. In addition, the pEC50 on Cytochrome P450 2D6 and on Nitric oxide synthase 3 was under 4.00 in each case.

`Cc1ncsc1C(=O)N(Cc1cc(=O)[nH]c2c(F)c(F)ccc12)c1cccc(Cl)c1` yielded an inhibition at 100 µM against CYP2D6 of under 50%. The compound also showed an ED50 with Mus musculus [1] of 13 mg/kg. The results for the pEC50 on Cytochrome P450 2C9, at Cytochrome P450 2D6 and on Nitric oxide synthase 3 were 4.66, under 4.00 and 5.52, respectively.

In the case of `Cn1cncc1C(=O)N(Cc1cc(=O)[nH]c2c(F)c(F)ccc12)c1cccc(Cl)c1`, the Activity in the data set with Mus musculus [2] amounted to 65%. The compound also showed a CL/F in data set [3] of over 100 mL/min/kg. The compound also gave a Cmax in data set [4] of 2200 nM. This compound returned a Vdss in the data set on Mus musculus [5] of 1.1 L/kg. In the data set with Mus musculus [1], this compound came in with a 50% effective dose (ED50) of 5 mg/kg. In data set [6], this compound gave a half-life of 66 min. The time of peak concentration (Tmax) in data set [7] amounted to 15 min. The compound also came in with an AUC in [8] of 520 ng·h/mL. Moreover, the negative-log EC50 (pEC50) was 5.10 in data set [9], 4.60 at Cytochrome P450 2C9, 4.68 at Cytochrome P450 2D6 and 6.38 on Nitric oxide synthase 3.

For the compound `Cc1ncsc1C(=O)N(Cc1cc(=O)[nH]c2c(F)cccc12)c1cccc(Cl)c1`, the Activity with Mus musculus [2] turned out to be 40%. This compound returned a CL/F in data set [3] of over 100 mL/min/kg. For the same compound, the inhibition at 100 µM against CYP2D6 and at CYP1A2 was under 50% each time. For the same compound, in data set [4], the peak level (Cmax) was 1400 nM. In addition, the Vdss in the data set with Mus musculus [5] was 1.6 L/kg. The same compound returned an ED50 in the data set with Mus musculus [1] of 10 mg/kg. Also, the half-life in data set [6] is 54 min. In addition, in data set [7], the time of peak concentration (Tmax) was determined as 30 min. This compound also yielded an AUC in data set [8] of 450 ng·h/mL. The negative-log EC50 (pEC50) was 4.48 on Cytochrome P450 2C9, under 4.00 on Cytochrome P450 2D6 and 4.59 on Nitric oxide synthase 3.

`Cc1ncsc1C(=O)N(Cc1c[n+]([O-])cc2c(F)c(F)ccc12)c1cccc(Cl)c1`: the inhibition at 100 µM against CYP2D6 and against CYP1A2 was under 50% in each case. In addition, the values for the pEC50 on Cytochrome P450 2C9, on Cytochrome P450 2D6 and on Nitric oxide synthase 3 were 4.26, under 4.00 and 4.47, respectively.
